Measured values reported in PubChem BioAssay AID651952 (The Scripps Research Institute Molecular Screening Center, 2012).
Hit rate of the full screen: of about 2,400 compounds, about 940 (39%) were called active. Only a sample is shown. A number with no mark means an inactive call.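 The calls were made as follows: active = inhibition above the plate's mean compound inhibition plus 3 SD, computed per plate (cut at about 22% in these data); inactive = the rest.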

Assay: reduced calcium signal in Ga16 cells – fluorescence, CHO-Ga16 cells, counter-screen for TAAR1 agonist project (AID 651952);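 also: 0% = EC80 ATP with DMSO and 100% = DMSO wells without ATP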
Conditions: CHO-Ga16 ATP-induced calcium, Fluo-8 fluorescence; at 3 µM; active compounds read high
Outline: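 Test system: parental CHO cells stably overexpressing Gα16, lacking hTAAR1; Timing: 17–24 h seeding, dye 75 min 37 °C, 30 min RT; Signal: Fluo-8 calcium dye fluorescence, excitation 470–495 nm, emission 515–575 nm; Controls: DMSO-only and ATP-stimulated wells; Read-out: % inhibition of ATP-evoked calcium signal.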

| SMILES | inhibition |
| --- | --- |
| CCC(C(=O)Nc1ccc(C(C)C)cc1)c1ccccc1 (configuration not stated) | 68% (active) |
| CCCc1cc(C(=O)Nc2ccc(C(=O)OC)cc2)cs1 | 11.2% |
| O=C(Cc1ccc(Cl)cc1)NC(=S)Nc1ccccc1O | 92.6% (active) |
| COc1ccc(C(=O)NNC(=S)NC(=O)c2ccccc2)cc1 | 44.3% (active) |
| CN(C)CCCN(C(=O)c1ccc(S(=O)(=O)N2CCCc3ccccc32)cc1)c1nc2ccc(F)cc2s1 | 43.4% (active) |
| S=C(Nc1ccc(Br)cc1)NC1CCN(Cc2ccccc2)CC1 | 23.8% (active) |
| O=C1CCCN2N=C(SCC(=O)Nc3ccc(Br)cc3)SC2=N1 | 20% |
| O=C(Nc1cccc(NC(=O)c2ccc(Br)cc2)c1)c1ccccc1 | 2.95% |
| COc1ccc(C(N)c2csc(NC(=O)Nc3cccc(C(F)(F)F)c3)n2)cc1 (configuration not stated) | 41.8% (active) |
| CCCCc1c(-c2ccc(Br)cc2)ncn1CCc1ccccc1OC | 23.5% (active) |
| Cc1ccccc1-c1nc(CS(=O)(=O)CC(=O)N2CCc3ccccc3C2)c(C)o1 | 18.3% |
| CCCCCCCCCCOC(=O)Cn1c(COc2ccc(C)cc2)[n+](C)c2ccccc21 | 75.9% (active) |
| O=C(O)C1C2C=CC(O2)C1C(=O)NCCc1cccc(Cl)c1 (configuration not stated) | 7.32% |
| COCCCn1c(Cc2csc(Nc3cccc(Cl)c3)n2)nnc1SCC(=O)OC1CCCCC1 | 6.89% |
| O=C(Nc1ccc(Cl)cc1)N1CCc2[nH]c3ccccc3c2C1 | 14.7% |
| S=C(NCCCc1cnc[nH]1)NCCCN(Cc1ccc(Cl)c(Cl)c1)c1ccc(Br)cn1 | 48.6% (active) |
| Nc1cccc2c1C(=O)N(Cc1nnc(-c3ccccc3Br)o1)C2=O | 7.55% |
| CCc1ccc(-c2nn(-c3ccccc3)cc2CSC(=N)N)cc1 | 21.2% |
| CC(NC(=O)c1cc(-c2ccccc2)on1)c1ccccc1 (configuration not stated) | 17.1% |
| O=C(CCCN=C1NS(=O)(=O)c2ccccc21)OCC(=O)c1ccc(F)c(F)c1 | 26.1% (active) |
| Cc1c(CNCCc2ccccc2)c(C(=O)O)c(C)n1-c1ccccc1 | 6.15% |
| Nc1c(NCCc2ccccc2)c2ccccc2oc1=O | 18% |
